According to paper PMC5958747 (Endocrine Connections, 2018):
Marks after values point to notes of the source that are not given here.

Columns and labels:
[1] = test system: MNU-induced mammary tumours; test: N-methyl-N-nitrosourea; assay type: in vivo, female Sprague-Dawley rats; conditions: for increase of mammary tumour number in tumour-bearing rats compared with controls: end of study, significant for glargine only; for number of tumours per rat (tumour multiplicity, all rats): including rats bearing no tumour, 15 U/kg/day s.c. 5 days a week, at 6 weeks of treatment, high-fat diet, MNU, mean ± S.E.M., n = 30 per group
[2] = assay type: in vivo, female Sprague-Dawley rats; conditions: for Final body weight: after 6 weeks of 15 U/kg s.c. 5 days per week; for Final body weight / Food intake / Body weight increase: mean ± S.E.M., n = 30; for Food intake: average over the treatment period; for Body weight increase: over 6 weeks of treatment; for blood glucose levels before the injection vs control or detemir groups: over the treatment period, n = 30 per group
Summary of the method: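 Female Sprague-Dawley rats on a high-fat diet (40% of calories) from 4 weeks of age were given MNU 485 μmol/kg s.c. 1 week later. Light cycle was shifted to 13:00–01:00 h. At 9 weeks, rats were randomised (n = 30/group) to saline or insulin s.c. at 11:00–12:00 h, 5 days/week, ramped 5→10→15 U/kg. Tail-nick glucometer glucose was taken before and 4 h post-injection three times weekly. Data are mean ± s.e.m., analysed by ANOVA and Waller–Duncan test.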

[3] = test system: Akt (phospho-Ser473-Akt / total Akt); test: Western blot of phosphorylated and total Akt in mammary tumours; assay type: in vivo, female Sprague-Dawley rats; conditions: mammary tumours 4 h after last s.c. injection, 15 U/kg
Summary of the method: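 High-fat-fed, MNU-treated female Sprague-Dawley rats received saline or insulin s.c. 5 days/week for 6 weeks. Palpable mammary tumours were collected under ketamine/xylazine/acepromazine anaesthesia 4 h after the last injection, halved, and one half was snap-frozen in liquid nitrogen for Western blotting of phosphorylated and total Akt.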

[4] = assay type: in vivo, female Sprague-Dawley rats; conditions: 15 U/kg s.c.; for steady plasma concentrations (unit/L) up to: high-fat-fed rats, n = 6, unmetabolised glargine
[5] = ref not given, cited from earlier work

NPH: NPH (unmodified human insulin), purchased from Eli Lilly, Canada
increase of mammary tumour number in tumour-bearing rats compared with controls [1]: approximately doubled
Final body weight [2]: 346 ± 7 g
Food intake [2]: 21.1 ± 1.4 g/day
Body weight increase [2]: 98.7 ± 4.5^a g
blood glucose levels before the injection vs control or detemir groups [2]: slightly higher

detemir
number of tumours per rat (tumour multiplicity, all rats) [1]: 1.4 ± 0.4
increase of mammary tumour number in tumour-bearing rats compared with controls [1]: approximately doubled
Final body weight [2]: 338 ± 6 g
Food intake [2]: 19.7 ± 0.8 g/day
Body weight increase [2]: 80.7 ± 3.9 g
ratio of phosphorylated (active) Akt to total Akt vs control group [3]: higher
steady plasma concentrations (unit/L) up to [4]: up to 9 h

glargine
number of tumours per rat (tumour multiplicity, all rats) [1]: 1.5 ± 0.4
increase of mammary tumour number in tumour-bearing rats compared with controls [1]: 2 fold
sustained action after subcutaneous injection in humans ([5]; humans): over 20 h
sustained action after subcutaneous injection ([5]; species not given, general statement): up to 24 h
Final body weight [2]: 343 ± 5 g
Food intake [2]: 21.1 ± 1.2 g/day
Body weight increase [2]: 93.8 ± 4.4 g
blood glucose levels before the injection vs control or detemir groups [2]: slightly higher
ratio of phosphorylated (active) Akt to total Akt vs control group [3]: higher
steady plasma concentrations (unit/L) up to [4]: up to 9 h
peak of glucose-lowering action ([4]; insulin-resistant rats, partial recovery of plasma glucose at 9 h): 1.5 to 4 h
